# B1: Osa-1-4 twister ribozyme (parent)
# chain: CCGCCUAACACUGCCAAUGCCGGUCCCAAGCCCGGAUAAAAGUGGAGGGGGCGG
# Variants of: B1
# Test: self-cleavage, relative activity (ratio to wild type); higher = more cleavage; co-transcriptional
# Method in brief: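 A DNA template was synthesised for a 54-nucleotide twister ribozyme from Oryza sativa, with 97 % wild-type base and 1 % of each other base at each of the 48 positions downstream of the cleavage site. The ribozyme cleaved itself co-transcriptionally during 2 h of in vitro transcription at 37 °C. Reverse transcription with a template-switching oligonucleotide, PCR amplification and deep sequencing followed, and cleavage status came from reads with or without upstream sequence. Relative activity is the fraction cleaved normalised to wild type.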
row,Variant,self-cleavage
1,A28G A29U,0.06
2,A28G A29C,0.02
3,A28G A29G,0.08
4,C27U G23C,0.03
5,C27U G23U,0.03
6,C27U G23A,0.07
7,A28C G48C,0.08
8,A28C G48A,0.09
9,A28C G48U,0.07
10,A28C G42A,0.43
11,A28C G42U,0.08
12,A28C G42C,0.12
13,C27U U12A,0.1
14,C27U U12C,0.07
15,C27U U12G,0.07
16,C27G,0.13
17,C27U,0.33
18,C27U G44U,0.12
19,C27U G44C,0.1
20,C27U G44A,0.08
21,C27U G45A,0.05
22,C27U G45C,0.04
23,C27U G45U,0.04
24,A28C C25U,0.91

row,Variant,self-cleavage
1,A28C C25A,0.09
2,A28C C25G,0.09
3,A28C G47A,0.2
4,A28C G47U,0.19
5,A28C G47C,0.08
6,C27G U37G,0.16
7,C27G U37A,0.08
8,C27G U37C,0.1
9,C27A U43C,0.1
10,C27A U43G,0.15
11,C27A U43A,0.1
12,C27U G34C,0.08
13,C27U G34A,0.18
14,C27U G34U,0.15
15,A28C U12G,0.15
16,A28C U12A,0.89
17,A28C U12C,0.34
18,A28C G22U,0.4
19,A28C G22A,0.68
20,A28C G22C,0.08
21,A28C C15A,0.35
22,A28C C15G,0.32
23,A28C C15U,0.33
24,A28C U37G,0.98

row,Variant,self-cleavage
1,A28C U37A,0.74
2,A28C U37C,1.01
3,A28C C21U,1
4,A28C C21A,0.53
5,A28C C21G,0.09
6,C27U U37A,0.16
7,C27U U37G,0.37
8,C27U U37C,0.32
9,C27U U43C,0.1
10,C27U U43G,0.08
11,C27U U43A,0.11
12,C27G C52G,0.14
13,C27G C52U,0.16
14,C27G C52A,0.08
15,A28C G53U,0.23
16,A28C G53C,0.08
17,A28C G53A,0.78
18,C27G C31U,0.06
19,C27G C31G,0.06
20,C27G C31A,0.01
21,A28C G45A,0.13
22,A28C G45C,0.03
23,A28C G45U,0.08
24,A28C C14G,0.17

row,Variant,self-cleavage
1,A28C C14A,0.09
2,A28C C14U,0.46
3,A28C A8C,0.09
4,A28C A8G,0.17
5,A28C A8U,0.1
6,C27G G48U,0.02
7,C27G G48C,0.03
8,C27G G48A,0.04
9,C27U G19U,0.05
10,C27U G19A,0.08
11,C27U G19C,0.04
12,C27G G22C,0.03
13,C27G G22A,0.05
14,C27G G22U,0.04
15,C27U C9A,0.02
16,C27U C9U,0.1
17,C27U C9G,0.09
18,C27A U12C,0.06
19,C27A U12G,0.11
20,C27A U12A,0.07
21,A28C G34C,0.38
22,A28C G34A,0.69
23,A28C G34U,0.51
24,C27U G53A,0.12

row,Variant,self-cleavage
1,C27U G53U,0.08
2,C27U G53C,0.05
3,C27U G42U,0.03
4,C27U G42A,0.08
5,C27U G42C,0.07
6,C27U C33A,0.05
7,C27U C33G,0.05
8,C27U C33U,0.13
9,C27G C33U,0.05
10,C27G C33G,0.05
11,C27G C33A,0.03
12,C27G U12G,0.06
13,C27G U12C,0.05
14,C27G U12A,0.05
15,C27G C32G,0.05
16,C27G C32U,0.05
17,C27G C32A,0.02
18,A28C G23U,0.07
19,A28C G23A,0.2
20,A28C G23C,0.05
21,A28C U18G,1.01
22,A28C U18A,0.96
23,A28C U18C,0.72
24,C27G U18A,0.09

row,Variant,self-cleavage
1,C27G U18G,0.17
2,C27G U18C,0.09
3,A28C A38C,0.98
4,A28C A38U,0.97
5,A28C A38G,1.01
6,C27G G23C,0.03
7,C27G G23A,0.05
8,C27G G23U,0.02
9,C27U G48U,0.03
10,C27U G48A,0.04
11,C27U G48C,0.05
12,C27U C32G,0.05
13,C27U C32U,0.06
14,C27U C32A,0.04
15,A28C C26G,0.09
16,A28C C26A,0.05
17,A28C C26U,0.78
18,A28C A41U,0.98
19,A28C A41G,0.82
20,A28C A41C,0.91
21,C27G G51C,0.02
22,C27G G51A,0.05
23,C27G G51U,0.04
24,A28C C27U,0.11

row,Variant,self-cleavage
1,A28C C27A,0.09
2,A28C C27G,0.05
3,A28C G35C,0.4
4,A28C G35A,0.81
5,A28C G35U,0.85
6,A28C G51A,0.24
7,A28C G51U,0.28
8,A28C G51C,0.12
9,C27G C9U,0.05
10,C27G C9G,0.07
11,C27G C9A,0.03
12,C27G G47A,0.15
13,C27G G47U,0.21
14,C27G G47C,0.86
15,C27A G53C,0.05
16,C27A G53A,0.09
17,C27A G53U,0.06
18,C27A G54C,0.11
19,C27A G54U,0.35
20,C27A G54A,0.12
21,A28C C20A,0.94
22,A28C C20U,1.01
23,A28C C20G,0.31
24,C27G G42C,0.07

row,Variant,self-cleavage
1,C27G G42A,0.06
2,C27G G42U,0.02
3,A28C A40U,0.55
4,A28C A40C,0.08
5,A28C A40G,0.68
6,A28C C11G,0.21
7,A28C C11U,0.91
8,A28C C11A,0.71
9,C27A G51A,0.1
10,C27A G51C,0.05
11,C27A G51U,0.05
12,C27A U18G,0.34
13,C27A U18A,0.27
14,C27A U18C,0.26
15,C27U G22C,0.03
16,C27U G22A,0.12
17,C27U G22U,0.06
18,A28C U24G,0.05
19,A28C U24C,0.18
20,A28C U24A,0.14
21,C27G G34C,0.05
22,C27G G34U,0.08
23,C27G G34A,0.07
24,C27U C52U,0.37

row,Variant,self-cleavage
1,C27U C52G,0.25
2,C27U C52A,0.21
3,C27A U24A,0.04
4,C27A U24G,0.02
5,C27A U24C,0.06
6,A28C A46C,0.06
7,A28C A46U,0.07
8,A28C A46G,0.07
9,C27G G49U,0.04
10,C27G G49A,0.04
11,C27G G49C,0.03
12,C27A G50C,0.08
13,C27A G50U,0.1
14,A28C A39C,0.93
15,A28C A39G,0.99
16,A28C A39U,1
17,C27G G13C,0.01
18,C27G G13U,0.01
19,C27G G13A,0.03
20,C27G U43G,0.06
21,C27G U43C,0.06
22,C27G U43A,0.08
23,A28C G49A,0.16
24,A28C G49U,0.13

row,Variant,self-cleavage
1,A28C G49C,0.07
2,C27U U24C,0.06
3,C27U U24A,0.04
4,C27U U24G,0.01
5,A28G A7G,0.38
6,A28G A7U,0.07
7,A28G A7C,0.04
8,C27G G53C,0.02
9,C27G G53U,0.03
10,C27G G53A,0.06
11,C27G U24G,0.02
12,C27G U24C,0.04
13,C27G U24A,0.03
14,A28G A8C,0.05
15,A28G A8G,0.19
16,A28G A8U,0.07
17,A28C A36G,1
18,A28C A36C,0.64
19,A28C A36U,1.02
20,C27U G30U,0.05
21,C27U G30A,0.02
22,C27U G30C,0.02
23,C27G G45A,0.02
24,C27G G45U,0.02

row,Variant,self-cleavage
1,C27G G45C,0.03
2,C27U G54A,0.14
3,C27U G54U,0.31
4,C27U G54C,0.12
5,C27G G44U,0.05
6,C27G G44A,0.06
7,C27G G44C,0.08
8,A28C G30A,0.04
9,A28C G30C,0.05
10,A28C G30U,0.04
11,C27U U18C,0.21
12,C27U U18G,0.37
13,C27U U18A,0.24
14,A28C C31A,0.04
15,A28C C31G,0.09
16,A28C C31U,0.84
17,C27U G13A,0.04
18,C27U G13C,0.01
19,C27U G13U,0.01
20,A28C G13A,0.11
21,A28C G13U,0.03
22,A28C G13C,0.02
23,A28C A29U,0.09
24,A28C A29C,0.05

row,Variant,self-cleavage
1,A28C A29G,0.16
2,C27G G54C,0.04
3,C27G G54U,0.12
4,C27G G54A,0.06
5,C27G G30C,0.02
6,C27G G30A,0.02
7,C27G G30U,0.02
8,A28C G50A,0.81
9,A28C G50U,0.98
10,A28C G50C,1
11,C27U G50A,0.18
12,C27U G50C,0.09
13,C27U G50U,0.12
14,A28C G44C,0.95
15,A28C G44A,0.95
16,A28C G44U,0.75
17,A28C C52U,1.01
18,A28C C52A,0.68
19,A28C C52G,0.93
20,A28C A7U,0.07
21,A28C A7C,0.06
22,A28C A7G,0.2
23,C27G G35C,0.04
24,C27G G35A,0.12

row,Variant,self-cleavage
1,C27G G35U,0.1
2,C27U G47U,0.11
3,C27U G47A,0.88
4,C27U G47C,0.42
5,C27U G35C,0.06
6,C27U G35U,0.19
7,C27U G35A,0.31
8,A28C,1
9,A28G,0.48
10,A28C G19U,0.35
11,A28C G19C,0.23
12,A28C G19A,0.79
13,C27A U37A,0.26
14,C27A U37C,0.32
15,C27A U37G,0.42
16,C27G G50C,0.05
17,C27G G50A,0.09
18,C27G G50U,0.07
19,C27G G19A,0.06
20,C27G G19U,0.04
21,C27G G19C,0.03
22,A28G A36C,0.09
23,C27U C31U,0.07
24,C27U C31A,0.02

row,Variant,self-cleavage
1,C27U C31G,0.06
2,A28C C32A,0.08
3,A28C C32G,0.1
4,A28C C32U,0.11
5,C27U G51U,0.07
6,C27U G51C,0.04
7,C27U G51A,0.11
8,C27U G49A,0.05
9,C27U G49C,0.04
10,C27U G49U,0.04
11,A28C C33U,0.86
12,A28C C33A,0.12
13,A28C C33G,0.07
14,A28C G54C,0.86
15,A28C G54U,0.95
16,A28C G54A,0.91
17,A28C U43C,0.33
18,A28C U43A,0.72
19,A28C U43G,0.32
20,A28C C9U,0.8
21,A28C C9A,0.42
22,A28C C9G,0.67
